According to ChEMBL document CHEMBL1158523, “Piperidine-based heterocyclic oxalyl amides as potent p38 alpha MAP kinase inhibitors” (Bioorg Med Chem Lett, 2010):

Key:
[1] = target: Mitogen-activated protein kinase 14 (Homo sapiens, UniProt Q16539); assay: Inhibition of human p38alpha after 60 mins
How it was run: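 Radiometric kinase assay measuring incorporation of γ-32P-ATP into biotinylated peptide substrate by human p38α (5 nM). 60 min at 30 °C, phosphoric acid stop, streptavidin capture, scintillation counting; background-subtracted IC50 versus no-inhibitor controls.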

Blood [2] = assay: Inhibition of LPS-induced TNFalpha production in human diluted whole blood at 1 uM after 2 hrs by ELISA; type: functional
Blood [3] = assay: Inhibition of LPS-induced TNFalpha production in human diluted whole blood after 2 hrs by ELISA; type: functional, tissue-based
Blood [4] = assay: Inhibition of LPS-induced TNFalpha production in human diluted whole blood at 0.3 uM after 2 hrs by ELISA; type: functional

Chain of Mitogen-activated protein kinase 14 (Q16539 whole entry): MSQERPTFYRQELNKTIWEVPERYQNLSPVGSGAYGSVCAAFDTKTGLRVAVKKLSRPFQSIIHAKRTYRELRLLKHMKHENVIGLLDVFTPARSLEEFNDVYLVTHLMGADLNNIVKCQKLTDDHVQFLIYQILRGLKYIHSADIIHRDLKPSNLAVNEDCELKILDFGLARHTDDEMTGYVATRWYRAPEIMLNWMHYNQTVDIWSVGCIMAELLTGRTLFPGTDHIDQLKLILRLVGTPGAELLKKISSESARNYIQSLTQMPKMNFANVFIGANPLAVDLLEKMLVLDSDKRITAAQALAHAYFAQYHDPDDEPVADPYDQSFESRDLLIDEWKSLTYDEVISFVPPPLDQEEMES

**Q.** `Cc1[nH]c2ccc(C(=O)C(=O)N(C)C)cc2c1C(=O)N1CCC(Cc2ccc(F)cc2)CC1` was tested. Which IC50 [1] did it give?
**A.** The IC50 was 90 nM.

**Q.** Which inhibition at 1 µM (Blood [2]) does the source give for `COc1ccc(C(=O)C(=O)N(C)C)cc1C(=O)N1CCC(Cc2ccc(F)cc2)CC1` here?
**A.** Its inhibition at 1 µM is 17%.

**Q.** And the IC50 [1]?
**A.** Its IC50 is 945 nM.

**Q.** `COc1nc2[nH]cc(C(=O)C(=O)N(C)C)c2cc1C(=O)N1CCC(Cc2ccc(F)cc2)CC1` was tested. Which IC50 (Blood [3]) did it give?
**A.** The IC50 was 48 nM.

**Q.** And the IC50 [1]?
**A.** Its IC50 is 60 nM.

**Q.** What does the source list for `CN(C)C(=O)C(=O)c1nn(C)c2cc(Cl)c(C(=O)N3CCC(Cc4ccc(F)cc4)CC3)cc12`?
**A.** inhibition at 0.3 µM (Blood [4]): 26%; IC50 [1]: 100 nM

**Q.** Which IC50 [1] does the source give for `CN(C)C(=O)C(=O)c1ccc2c(c1)C=C(C(=O)N1CCC(Cc3ccc(F)cc3)CC1)C(C(F)(F)F)O2` (centres undefined) here?
**A.** Its IC50 is over 10000 nM.

**Q.** How did the inhibition at 1 µM (Blood [2]) turn out when `COc1cc2occ(C(=O)C(=O)N(C)C)c2cc1C(=O)N1CCC(Cc2ccc(F)cc2)CC1` was run?
**A.** Its inhibition at 1 µM is 10%.

**Q.** And the IC50 [1]?
**A.** Its IC50 is 600 nM.

**Q.** Which IC50 (Blood [3]) does the source give for `COc1cc2[nH]cc(C(=O)C(=O)N(C)C)c2cc1C(=O)N1CCC(Cc2ccc(F)cc2)CC1` here?
**A.** The IC50 was 30 nM.

**Q.** And the IC50 [1]?
**A.** Its IC50 is 10 nM.

**Q.** What does the source list for `CN(C)C(=O)C(=O)c1c[nH]c2cc(Cl)c(C(=O)N3CCC(Cc4ccc(F)cc4)CC3)cc12`?
**A.** IC50 (Blood [3]): 100 nM; IC50 [1]: 18 nM
